# Experimental data: ChEMBL document CHEMBL2040729, “Lead optimization of 17β-HSD1 inhibitors of the (hydroxyphenyl)naphthol sulfonamide type for the treatment of endometriosis” (J Med Chem, 2012)
# Active and inactive are the calls of the source. No cut-off for these calls is given here.
# Columns and labels:
# [1] = molecular target: T1, 17-beta-hydroxysteroid dehydrogenase type 1 (Homo sapiens, UniProt P14061); test: Inhibition of human placenta cytosolic 17betaHSD1 using [3H]E1 as substrate after 10 mins by radioflow detection assay
# T1 sequence (P14061 whole entry): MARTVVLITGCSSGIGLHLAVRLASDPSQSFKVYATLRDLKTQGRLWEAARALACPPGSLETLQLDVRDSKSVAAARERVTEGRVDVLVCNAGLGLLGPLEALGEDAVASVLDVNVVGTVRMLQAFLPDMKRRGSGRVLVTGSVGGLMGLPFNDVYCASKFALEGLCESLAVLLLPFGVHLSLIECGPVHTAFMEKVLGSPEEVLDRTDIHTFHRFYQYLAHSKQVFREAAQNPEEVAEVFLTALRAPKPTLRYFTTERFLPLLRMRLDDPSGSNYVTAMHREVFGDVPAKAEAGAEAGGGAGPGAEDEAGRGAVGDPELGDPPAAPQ
# In short: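 Cytosolic 17β-HSD1 from fresh human placenta, obtained by ammonium sulfate precipitation. Incubated at 37 °C in 50 mM phosphate buffer with 20% glycerol and EDTA, with NADH 500 μM and compound (DMSO 1% final). Started with unlabeled + [3H]-E1 (500 nM final), stopped after 10 min with HgCl2, ether-extracted. E1/E2 quantified by radioflow HPLC as % conversion. At least three independent experiments.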
# [2] = molecular target: T2, 17-beta-hydroxysteroid dehydrogenase type 2 (Homo sapiens, UniProt P37059); test: Inhibition of human placenta microsomal 17betaHSD2 using [3H]E2 as substrate after 20 mins by radioflow detection assay
# T2 sequence (P37059 whole entry): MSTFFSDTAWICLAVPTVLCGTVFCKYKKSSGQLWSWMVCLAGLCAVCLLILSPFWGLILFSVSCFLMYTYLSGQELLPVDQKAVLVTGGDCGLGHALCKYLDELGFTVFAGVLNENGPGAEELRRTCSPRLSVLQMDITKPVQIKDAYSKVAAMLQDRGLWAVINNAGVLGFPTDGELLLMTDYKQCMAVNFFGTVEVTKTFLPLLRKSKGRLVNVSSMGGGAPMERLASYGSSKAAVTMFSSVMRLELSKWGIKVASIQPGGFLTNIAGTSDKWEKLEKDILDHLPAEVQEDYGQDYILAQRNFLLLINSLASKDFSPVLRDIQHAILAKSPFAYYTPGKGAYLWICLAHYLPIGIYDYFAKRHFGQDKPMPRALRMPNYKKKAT
# In short: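 Microsomal (pellet) fraction of fresh human placenta incubated with NAD+ 1500 μM, compound, and unlabeled + [3H]-E2 (500 nM final) for 20 min at 37 °C. Stopped with 1 mM HgCl2, ether-extracted. Steroids separated by HPLC with radioflow detection, conversion computed. Mean of three determinations.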
# Callithrix jacchus [3] = organism: Callithrix jacchus; test: Inhibition of mormoset placenta cytosolic 17betaHSD1 using [3H]E1 as substrate at 50 nM after 10 mins by radioflow detection assay
# Callithrix jacchus [4] = organism: Callithrix jacchus; test: Inhibition of mormoset placenta microsomal 17betaHSD2 using [3H]E2 as substrate at 50 nM after 20 mins by radioflow detection assay
# [5] = molecular target: T3, Estrogen receptor (Homo sapiens) (UniProt P03372); test: Relative binding affinity to human recombinant ERalpha receptor using [3H]E2 as substrate after 1 hr by liquid scintillation counting relative to E2
# T3 sequence (whole entry): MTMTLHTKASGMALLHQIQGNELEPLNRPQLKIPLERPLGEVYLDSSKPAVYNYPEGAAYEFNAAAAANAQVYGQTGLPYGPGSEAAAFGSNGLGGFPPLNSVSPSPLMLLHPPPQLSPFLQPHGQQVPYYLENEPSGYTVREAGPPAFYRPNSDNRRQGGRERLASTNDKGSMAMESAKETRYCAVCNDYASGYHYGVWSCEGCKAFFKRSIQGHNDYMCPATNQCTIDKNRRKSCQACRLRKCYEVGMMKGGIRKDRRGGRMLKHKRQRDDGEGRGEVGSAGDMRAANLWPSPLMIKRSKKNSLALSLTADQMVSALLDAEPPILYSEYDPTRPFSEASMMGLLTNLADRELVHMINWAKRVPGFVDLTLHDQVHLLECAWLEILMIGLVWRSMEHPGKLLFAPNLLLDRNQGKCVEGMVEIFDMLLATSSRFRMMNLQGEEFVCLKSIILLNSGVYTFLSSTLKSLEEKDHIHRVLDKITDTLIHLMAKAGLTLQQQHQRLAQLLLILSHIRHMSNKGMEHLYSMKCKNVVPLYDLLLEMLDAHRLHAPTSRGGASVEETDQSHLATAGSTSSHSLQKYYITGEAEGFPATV
# In short: (§1)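 Recombinant human ERα or ERβ (0.25 pmol) incubated 1 h at rt with [3H]-E2 (10 nM) and compound in DMSO (5% final). Nonspecific binding defined with diethylstilbestrol 10 μM. Bound complex captured on hydroxyapatite, washed, resuspended in ethanol, counted by liquid scintillation. Concentrations displacing 50% of bound label compared with E2, which is set at 100%.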
# [6] = molecular target: Estrogen receptor beta (Homo sapiens) (UniProt Q92731); test: Relative binding affinity to human recombinant ERbeta receptor using [3H]E2 as substrate after 1 hr by liquid scintillation counting relative to E2; in short: as §1
# [7] = molecular target: T4, 17-beta-hydroxysteroid dehydrogenase type 1 (Mus musculus) (UniProt P51656); test: Inhibition of mouse liver cytosolic 17betaHSD1 using [3H]E1 as substrate
# T4 sequence (whole entry): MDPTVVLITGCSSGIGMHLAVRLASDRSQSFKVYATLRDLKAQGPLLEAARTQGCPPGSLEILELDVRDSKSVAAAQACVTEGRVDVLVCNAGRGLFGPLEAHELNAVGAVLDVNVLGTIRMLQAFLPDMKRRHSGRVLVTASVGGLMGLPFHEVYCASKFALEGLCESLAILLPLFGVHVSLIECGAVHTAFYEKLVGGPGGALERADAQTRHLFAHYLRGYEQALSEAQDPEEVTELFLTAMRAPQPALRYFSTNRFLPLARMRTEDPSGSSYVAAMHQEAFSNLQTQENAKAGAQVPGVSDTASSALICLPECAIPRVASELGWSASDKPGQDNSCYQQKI
# [8] = molecular target: T1, 17-beta-hydroxysteroid dehydrogenase type 1; test: Inhibition of 17betaHSD1 in human T47D cells using [3H]E1 as substrate incubated for 30 mins prior to substrate addition measured after 30 mins by radioflow detection assay; format: cell-based
# In short: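 T47D cells kept in RPMI 1640 with 10% FCS, glutamine, insulin-zinc, pyruvate, antibiotics. Seeded at 5 × 10^5 cells/well in DMEM with FCS, switched to serum-free DMEM after 24 h. Compound added in DMSO (1% final), 30 min preincubation at 37 °C, 5% CO2. Then unlabeled + [3H]-E1 (50 nM final) for 30 min. Steroids extracted into diethylether. Mean of three determinations.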
# [9] = molecular target: T5, Estradiol 17-beta-dehydrogenase 2 (Mus musculus) (UniProt P51658); test: Inhibition of mouse liver microsomal 17betaHSD2 using [3H]E2 as substrate
# T5 sequence (whole entry): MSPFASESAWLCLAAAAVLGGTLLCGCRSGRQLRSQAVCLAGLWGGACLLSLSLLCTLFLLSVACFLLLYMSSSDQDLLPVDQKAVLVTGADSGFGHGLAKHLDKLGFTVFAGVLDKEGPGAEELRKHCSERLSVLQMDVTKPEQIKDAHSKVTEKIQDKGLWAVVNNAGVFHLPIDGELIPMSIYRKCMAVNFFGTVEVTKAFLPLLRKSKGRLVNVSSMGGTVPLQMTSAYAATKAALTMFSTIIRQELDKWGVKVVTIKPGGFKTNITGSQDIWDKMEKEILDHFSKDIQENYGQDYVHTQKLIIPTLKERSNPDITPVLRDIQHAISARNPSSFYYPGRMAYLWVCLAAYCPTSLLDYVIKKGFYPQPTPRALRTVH
# [10] = molecular target: T6, 17-beta-hydroxysteroid dehydrogenase type 1 (Homo sapiens) (UniProt P14061); test: Inhibition of human placenta cytosolic 17betaHSD1 using [3H]E1 as substrate at 10 nM after 10 mins by radioflow detection assay
# T6 sequence (whole entry): T1 sequence (P14061 whole entry)
# Chain of Estrogen receptor beta (Homo sapiens) (Q92731 whole entry): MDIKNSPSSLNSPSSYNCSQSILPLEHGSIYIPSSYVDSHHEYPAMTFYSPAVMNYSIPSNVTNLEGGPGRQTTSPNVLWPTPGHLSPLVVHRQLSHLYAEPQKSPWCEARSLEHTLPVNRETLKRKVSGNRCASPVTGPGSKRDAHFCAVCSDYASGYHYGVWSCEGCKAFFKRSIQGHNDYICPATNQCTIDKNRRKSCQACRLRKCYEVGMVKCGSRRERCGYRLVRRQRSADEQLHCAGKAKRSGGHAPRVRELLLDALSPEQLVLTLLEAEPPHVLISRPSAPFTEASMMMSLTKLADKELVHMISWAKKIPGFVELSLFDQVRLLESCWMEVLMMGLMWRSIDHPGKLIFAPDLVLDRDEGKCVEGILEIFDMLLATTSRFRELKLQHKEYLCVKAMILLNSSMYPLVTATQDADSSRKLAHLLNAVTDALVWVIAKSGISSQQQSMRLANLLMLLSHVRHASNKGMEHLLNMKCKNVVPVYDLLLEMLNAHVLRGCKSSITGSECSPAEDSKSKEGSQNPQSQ
IC50 [1],IC50 [2],inhibition (Callithrix jacchus [3]),inhibition (Callithrix jacchus [4]),RBA [5],RBA [6],inhibition [7],IC50 [8],inhibition [9],inhibition [10],SMILES
14 nM,999 nM,20%,< 10%,< 0.1%,< 0.1%,inactive,701 nM,Active,–,O=S(=O)(Nc1cccc(-c2c(O)ccc3cc(-c4cccc(O)c4)ccc23)c1)c1cccc(O)c1
14 nM,439 nM,43%,35%,< 0.1%,< 0.1%,inactive,157 nM,Active,> 30%,N#Cc1ccccc1S(=O)(=O)Nc1cccc(-c2c(O)ccc3cc(-c4cccc(O)c4)ccc23)c1
32 nM,1210 nM,17%,32%,< 0.1%,< 0.1%,inactive,246 nM,Active,> 30%,O=S(=O)(CC(F)(F)F)Nc1cccc(-c2c(O)ccc3cc(-c4cccc(O)c4)ccc23)c1
15 nM,403 nM,19%,< 10%,< 0.1%,< 0.1%,inactive,196 nM,Active,> 30%,O=S(=O)(Nc1cccc(-c2c(O)ccc3cc(-c4cccc(O)c4)ccc23)c1)c1ccccc1
